We go through 97 molecules from ChEMBL document CHEMBL4513216, “Probing the Open Global Health Chemical Diversity Library for Multistage-Active Starting Points for Next-Generation Antimalarials” (ACS Infect Dis, 2020).

A short description of this series: Toxicity liver stage against HepG2, at 10uM. It is filed as cell-based. More on the design: test concentration 10 uM, cell line HepG2-A16-CD81EGFP. Conditions: human, HepG2-A16-CD81EGFP cells; read-out: INHIBITION
A digest of the protocol: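 Uninfected HepG2-A16-CD81EGFP cells, 3 × 10^3 per well, 1536-well, plated on prespotted compound at 10 μM final, parasite-free screening media added to match infected plates; puromycin 10 μM positive, DMSO 0.5% negative; run in parallel with 48 h PbLuc assay at 37 °C, 5% CO2; viability by CellTiter-Glo luminescence, normalized to controls.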
Consider `COc1cc2nc(C)n(CC(=O)NCC(C)C)c(=O)c2cc1OC`, for which the cytotoxicity at 10 µM is -4.76%.

In the case of `CC(=O)c1cccc(NC(=O)Cn2cnc(-c3ccccc3)cc2=O)c1`, the cytotoxicity at 10 µM is -12.3%.

For the molecule `CS(=O)(=O)N1CCN(c2ccc(Nc3ccccn3)nn2)CC1`, the cytotoxicity at 10 µM is -6.01%.

For `N#Cc1cccc(C(=O)N2CC(c3nc(-c4ccc[nH]c4=O)no3)C2)c1`, the cytotoxicity at 10 µM is -4.13%.

As for `COCCN1CC2(CCN(Cc3ccco3)CC2)c2ccccc21`, the cytotoxicity at 10 µM stood at 18.3%.

As to `CCOCC1CC2(CCN(C(=O)CC3=CCCCC3)CC2)CO1` (configuration not stated), the cytotoxicity at 10 µM was -3.95%.

In the case of `Cc1ccc(N2CCC3(CCC(=O)N3)CC2)nn1`, the cytotoxicity at 10 µM is 0.903%.

Consider `COc1cc(OC)c(-n2nnc(C(=O)O)c2C)cc1Cl`, for which the cytotoxicity at 10 µM was -16.8%.

`CCN(c1ccc(C(=O)NCCCN2CCCCC2)cc1)S(=O)(=O)CC`: the cytotoxicity at 10 µM was 7.91%.

Turning to `CN1C(=O)C(C)(C)COc2cc(NS(=O)(=O)c3ccccc3)ccc21`, the cytotoxicity at 10 µM is -7.89%.

Turning to `CN(C)C(=O)CC1CC2(CCN(C(=O)N(C)C)CC2)Oc2ccccc21` (configuration not stated), the cytotoxicity at 10 µM is -11.5%.

Regarding `COCCO[C@@H]1CCN(C(=O)c2ccc(C)o2)[C@@H]1Cc1cnn(C)c1`, the cytotoxicity at 10 µM was -12.8%.

Turning to `Cc1nc(N2CCCC2)ncc1-c1cc(O)nc(N2CCOCC2)n1`, the cytotoxicity at 10 µM is 10.4%.

Regarding `COc1ccc(C2=Nn3c(CCN)nnc3-c3ccccc3C2)cc1`, the cytotoxicity at 10 µM turned out to be 4.92%.

With `COc1ccccc1CNC(=O)C(C)n1cc2c(n1)c(C)nn2C` (configuration not stated), the cytotoxicity at 10 µM stood at 1.61%.

In the case of `Cc1ccccc1CNC(=O)Cn1ncc2c1c(C)nn2C`, the cytotoxicity at 10 µM amounted to 9.71%.

Turning to `Cc1nn(C)c2cnn(Cc3ccc(C(=O)N4CCCCC4)o3)c12`, the cytotoxicity at 10 µM amounted to 11.3%.

Consider `Cc1nc(NC(=O)C(C)n2ncc(Br)c2C)sc1C` (configuration not stated), for which the cytotoxicity at 10 µM worked out at 10.3%.

Regarding `CO[C@H]1CN(C(=O)c2cccc(C)n2)CC[C@@]12CCCO2`, the cytotoxicity at 10 µM is -6.6%.

In the case of `O=C(O)c1cn2cc(C(F)(F)F)ccc2n1`, the cytotoxicity at 10 µM worked out at 3.52%.

For `CN1CCN(C(=O)Cc2csc(-c3ccsc3)n2)C(c2ccccc2)C1` (configuration not stated), the cytotoxicity at 10 µM was -8.38%.

Take `COc1cccc(COC(C)C(=O)NCc2nnc3n2CCC3)c1` (configuration not stated): the cytotoxicity at 10 µM is 8.67%.

On to `Cc1cc(NC(=O)N2CCN(C)CC2C)n(C(C)(C)C)n1` (configuration not stated), for which the cytotoxicity at 10 µM came out at 6.3%.

With `CC(C)(CNC(=O)C1CCCN(C(N)=O)C1)c1cccc(Cl)c1` (configuration not stated), the cytotoxicity at 10 µM amounted to 1.75%.

Regarding `COC(=O)C1=NN2C(=NS(=O)(=O)c3ccccc32)N1`, the cytotoxicity at 10 µM is -8.57%.

As for `CC(C1CC1)N(C)Cc1nnc(-c2ccco2)o1` (configuration not stated), the cytotoxicity at 10 µM was -2.14%.

Consider `Cc1cn2c(n1)CCC(NS(=O)(=O)c1sc(C)nc1C)C2` (configuration not stated), for which the cytotoxicity at 10 µM was -20.8%.

In the case of `CN(C)c1ccc(C(=O)N2CCCC2c2ccc(Cl)cc2)cc1` (configuration not stated), the cytotoxicity at 10 µM was determined as 1.21%.

`CN1CCCN(C(=O)NCCNc2ncccc2C#N)CC1`: the cytotoxicity at 10 µM was 6.75%.

Regarding `COCCCn1ccc(NC(=O)NCc2cccc(N(C)C)c2)n1`, the cytotoxicity at 10 µM was determined as 2.4%.

Take `CCOc1ccc(C(=O)N(C)Cc2nccn2CC(F)(F)F)cc1`: the cytotoxicity at 10 µM was -0.296%.

Turning to `COc1c(CNCC(O)COc2ccc3c(c2)OCO3)c(C)nn1C` (configuration not stated), the cytotoxicity at 10 µM turned out to be 3.07%.

As to `c1ccc2c(c1)CCC21CN(CCc2ccncc2)CCO1` (configuration not stated), the cytotoxicity at 10 µM was -0.934%.

As to `CC(C(=O)N1CCOCC1)N1CCc2cncnc2C1` (configuration not stated), the cytotoxicity at 10 µM is -5.05%.

With `CC(C)(C)CC(=O)NCC(=O)Nc1ccn(Cc2ccccc2)n1`, the cytotoxicity at 10 µM turned out to be 7.08%.

`CC(C)(O)CN1CCN(C(=O)COC2CCCCC2)CC1`: the cytotoxicity at 10 µM was -2.77%.

Take `CCn1nc(C)c(CNCCn2cc(C)cn2)c1C`: the cytotoxicity at 10 µM is -4.91%.

`CS(=O)(=O)CCCN(CCCO)C1CCc2ccccc21` (configuration not stated): the cytotoxicity at 10 µM is -10.4%.

With `O=C(c1ccc(O)nc1)N1CCN(C(=O)c2ccc(F)c(F)c2)CC1`, the cytotoxicity at 10 µM was -10.3%.

In the case of `FC(F)(F)c1cc(NCCn2ncnn2)nc(-c2cccnc2)n1`, the cytotoxicity at 10 µM was determined as 18.9%.

In the case of `CCC(C(=O)N1CCCSCC1)N1CCCC1=O` (configuration not stated), the cytotoxicity at 10 µM was 6.27%.

Regarding `Cc1cnn(CCNc2nc(C)cc(N(C)C)n2)c1`, the cytotoxicity at 10 µM worked out at 5.36%.

`CNc1nc(CNC(=O)Nc2ccc(OC)cc2C)cs1`: the cytotoxicity at 10 µM is -8.17%.

For `Cc1csc(N2CCN(Cc3cnc(C)s3)CC2C)n1` (configuration not stated), the cytotoxicity at 10 µM came out at 14.7%.

Consider `CCN1CC2(CC1=O)CN(C(=O)NC(C)C)CCN(S(C)(=O)=O)C2` (configuration not stated), for which the cytotoxicity at 10 µM was -3.67%.

Turning to `CN1C(=O)C(c2cccnc2)CC12CCN(Cc1nccs1)CC2` (configuration not stated), the cytotoxicity at 10 µM is -1.16%.

Turning to `O=C(c1ccco1)N1CCc2onc(Cn3cccn3)c2C1`, the cytotoxicity at 10 µM is -1.22%.

With `Cc1nc2c(c(N3CCC(O)(CN4CCCC4)CC3)n1)CCN(C)CC2`, the cytotoxicity at 10 µM was -2.84%.

In the case of `CCN(CC)C(=O)[C@@H]1C[C@H](NC(=O)c2ccn(C(C)(C)C)c2)CN1C`, the cytotoxicity at 10 µM was -19.3%.

In the case of `Cc1nc(C)n(CC(C)C(=O)N2CCC(N3CCC(O)CC3)CC2)n1` (configuration not stated), the cytotoxicity at 10 µM was 1.43%.

For the molecule `CC(c1nccs1)n1cc(-c2cc(CN3CCCCC3)cs2)nn1` (configuration not stated), the cytotoxicity at 10 µM is 1.22%.

`Cc1cccc(C(=O)N2CCCC(c3nccn3Cc3cscn3)C2)n1` (configuration not stated): the cytotoxicity at 10 µM is -1.28%.

Regarding `Cc1nc(-c2cccnc2)ncc1C(=O)N1CCC(c2ncc[nH]2)CC1`, the cytotoxicity at 10 µM worked out at 0.626%.

On to `COc1ccc(NC(=O)N2CCC3(CC2)NC(=O)CC3C(=O)O)cc1Cl` (configuration not stated), for which the cytotoxicity at 10 µM was -3.06%.

For the molecule `CN(Cc1cnccn1)C(=O)c1ccc(CSc2nnc[nH]2)o1`, the cytotoxicity at 10 µM turned out to be 1.22%.

On to `O=C(CCn1cccn1)N1CCC(C2CCN(c3ncccn3)CC2)C1` (configuration not stated), for which the cytotoxicity at 10 µM was 5.33%.

Take `CS(=O)(=O)N1CCc2[nH]cnc2C12CCN(C(=O)c1cccnc1)CC2`: the cytotoxicity at 10 µM amounted to 2.62%.

As to `Cc1cc(C(=O)N(C)C2CCN(C)C2)c2ccc(F)cc2n1` (configuration not stated), the cytotoxicity at 10 µM is -2.55%.

As to `COc1ccc(Cn2cc(C(=O)N(C)Cc3cnccn3)nn2)cc1`, the cytotoxicity at 10 µM turned out to be 9.81%.

As to `Cc1ccccc1CN(Cc1ccncc1)CC(C)C`, the cytotoxicity at 10 µM was 11.9%.

Turning to `CCC1CCCCN1S(=O)(=O)c1c(N)noc1C` (configuration not stated), the cytotoxicity at 10 µM amounted to 9.5%.

Turning to `Cc1cnccc1N1CCCN(C(=O)CCCS(N)(=O)=O)CC1`, the cytotoxicity at 10 µM is -18.7%.

With `Cc1nnc(CN(C)C2CCN(CCc3ccccn3)CC2)o1`, the cytotoxicity at 10 µM worked out at 1.04%.

As to `Cc1cnn(CC2CCCN2Cc2nnc(C(C)C)o2)c1` (configuration not stated), the cytotoxicity at 10 µM was -20.3%.

Consider `Cn1ncc2c(N3CCN(C(=O)c4ccsc4)CC3)ncnc21`, for which the cytotoxicity at 10 µM was -9.27%.

Turning to `CC(C(=O)NCc1ccc(N2CCCC2)nc1)n1cncn1` (configuration not stated), the cytotoxicity at 10 µM is -22.4%.

Turning to `CCN(CC)Cc1ccc(C(=O)N2CCN(CC(C)O)CC2)o1` (configuration not stated), the cytotoxicity at 10 µM was -9.65%.

Take `CCc1nnc2n1CCN(C(=O)c1nc(-c3ccco3)sc1C)C2`: the cytotoxicity at 10 µM is -1.19%.

As to `CCN(CC)CC(=O)N1CCCC1Cn1cccn1` (configuration not stated), the cytotoxicity at 10 µM is -3.08%.

With `COc1ccc(S(=O)(=O)NCc2cccnc2N(C)C)cc1`, the cytotoxicity at 10 µM is 5.32%.

As for `CNC(=O)CS(=O)(=O)Cc1cc(Cl)c2c(c1)OCCO2`, the cytotoxicity at 10 µM was -4.17%.

Consider `CCOc1ccccc1CNC1CCCN(Cc2noc(C)n2)C1` (configuration not stated), for which the cytotoxicity at 10 µM was -13.1%.

For `Cc1cccc(C2(CNC(=O)CO)CCCC2)c1`, the cytotoxicity at 10 µM was -19.1%.

For the molecule `O=C1C(NS(=O)(=O)c2ccc(F)c(F)c2)CCN1Cc1ccccc1` (configuration not stated), the cytotoxicity at 10 µM is -2.81%.

Regarding `Cc1cc(C)n(C2CN(CC(O)c3ccc(S(C)(=O)=O)cc3)C2)n1` (configuration not stated), the cytotoxicity at 10 µM is -12.9%.

In the case of `CC(C)c1noc(CCCC(=O)NCC2CCS(=O)(=O)C2)n1` (configuration not stated), the cytotoxicity at 10 µM was -22.3%.

Regarding `Cc1ccc(NC2CCN(C(=O)c3cccnc3N(C)C)CC2)nn1`, the cytotoxicity at 10 µM was -12.1%.

`c1ccc2c(OCCN3CCn4c(nnc4C4CC4)C3)cccc2c1`: the cytotoxicity at 10 µM was -3.87%.

As to `c1ccc(Cc2nnc(CN3CCn4c(nnc4C4CC4)C3)o2)cc1`, the cytotoxicity at 10 µM was -0.192%.

On to `CN(C)C1CCCN(C(=O)NCc2ccccc2-n2cccn2)C1` (configuration not stated), for which the cytotoxicity at 10 µM is -4.14%.

For `Cc1cc(C)cc(OCCN(C)C(=O)NC(C)c2nncn2C)c1` (configuration not stated), the cytotoxicity at 10 µM was -19.1%.

For `CCOc1ncccc1CNC(=O)NCCNC(=O)c1ccco1`, the cytotoxicity at 10 µM is 1.16%.

Turning to `Cc1cccc(C(=O)NCCCN2CCc3ccccc3C2)c1C`, the cytotoxicity at 10 µM was -4.71%.

In the case of `CCc1noc(CN(Cc2cccs2)CC2CCCO2)n1` (configuration not stated), the cytotoxicity at 10 µM is -8.66%.

`CCc1nccn1C1CCCN(C(=O)c2ccoc2C)C1` (configuration not stated): the cytotoxicity at 10 µM was -28%.

As to `COc1cc(CNCc2c(C)nn(C)c2N(C)C)ccc1OCCO`, the cytotoxicity at 10 µM is -7.59%.

In the case of `Cc1cnn(CC2CN(Cc3nc(-c4ccccn4)no3)CCO2)c1` (configuration not stated), the cytotoxicity at 10 µM is -22.6%.

`Cc1nn(C)c(Cl)c1C1CCCN1CC(=O)Nc1cccnc1` (configuration not stated): the cytotoxicity at 10 µM is -17.2%.

With `CC(=O)N1CCCN(C(=O)NC(C)Cn2cccn2)CC1` (configuration not stated), the cytotoxicity at 10 µM was -13%.

With `Cc1cccnc1NC(=O)NCc1ccc(N2CCNC(=O)C2)cc1`, the cytotoxicity at 10 µM was -8.85%.

As for `CN(Cc1nc(N2CCCC2)ncc1-c1ccncc1)C(=O)C(C)(C)C`, the cytotoxicity at 10 µM turned out to be 6.58%.

On to `Cn1nc(COCC2CC2)c2c1CN(CC1CC1)CC2`, for which the cytotoxicity at 10 µM is 13.8%.

Consider `CCC(=O)N1CC[C@H]2[C@H](C[C@@H](Cn3cccn3)N2c2nccs2)C1`, for which the cytotoxicity at 10 µM came to 5.68%.

For the molecule `CN1CCc2ncc(CNc3cc(N(C)C)ncn3)n2CC1`, the cytotoxicity at 10 µM turned out to be 0.749%.

As for `COCc1n[nH]c2c1CN(C(=O)c1ccncc1)C2`, the cytotoxicity at 10 µM was determined as 16.6%.

Regarding `Cc1cccc(CN2C[C@@H]3C[C@H](C(=O)NCc4cccnc4)[C@H](C2)O3)c1`, the cytotoxicity at 10 µM was -5.98%.

For `O=C(CSc1ncccn1)N1C[C@@H]2CC[C@H]1CN(Cc1ccncc1)C2`, the cytotoxicity at 10 µM was -13%.
